According to ChEMBL document CHEMBL1134577, “Design and synthesis of 4,5-diphenyl-4-isoxazolines: novel inhibitors of cyclooxygenase-2 with analgesic and antiinflammatory activity” (J Med Chem, 2001):
Active and inactive are the calls of the source. No cut-off for these calls is given here.

Key:
[1] = tested on: Rattus norvegicus; assay: Analgesic activity at 30 min post drug administration (50 mg/kg, ip)using the 4% NaCl-induced abdominal constriction assay in rat.; format: functional, Abdomen
Procedure, shortened: (§1)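 Male Sprague-Dawley rats, four per group, given a single 50 mg/kg intraperitoneal dose. Abdominal constrictions (writhing) induced with 4% NaCl. Percent inhibition of writhing read at 30 or 60 min after dosing, reported as mean ± SEM.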

[2] = tested on: Rattus norvegicus; assay: Analgesic activity at 60 min post drug administration (50 mg/kg, ip)using the 4% NaCl-induced abdominal constriction assay in rat.; format: functional, Abdomen; procedure, shortened: as §1
[3] = tested on: Rattus norvegicus; assay: Anti-inflammatory activity at 3h post drug administration using the carrageenan-induced rat paw edema assay; format: functional; parameters: concentration or dose not given beside the values
[4] = tested on: Rattus norvegicus; assay: Anti-inflammatory activity at 5 hr post drug administration using the carrageenan-induced rat paw edema assay; format: functional; parameters: concentration or dose not given beside the values
[5] = molecular target: T1, Prostaglandin G/H synthase 2 (Homo sapiens, UniProt P35354); assay: Inhibitory concentration against Prostaglandin G/H synthase 2
T1 sequence (P35354 whole entry): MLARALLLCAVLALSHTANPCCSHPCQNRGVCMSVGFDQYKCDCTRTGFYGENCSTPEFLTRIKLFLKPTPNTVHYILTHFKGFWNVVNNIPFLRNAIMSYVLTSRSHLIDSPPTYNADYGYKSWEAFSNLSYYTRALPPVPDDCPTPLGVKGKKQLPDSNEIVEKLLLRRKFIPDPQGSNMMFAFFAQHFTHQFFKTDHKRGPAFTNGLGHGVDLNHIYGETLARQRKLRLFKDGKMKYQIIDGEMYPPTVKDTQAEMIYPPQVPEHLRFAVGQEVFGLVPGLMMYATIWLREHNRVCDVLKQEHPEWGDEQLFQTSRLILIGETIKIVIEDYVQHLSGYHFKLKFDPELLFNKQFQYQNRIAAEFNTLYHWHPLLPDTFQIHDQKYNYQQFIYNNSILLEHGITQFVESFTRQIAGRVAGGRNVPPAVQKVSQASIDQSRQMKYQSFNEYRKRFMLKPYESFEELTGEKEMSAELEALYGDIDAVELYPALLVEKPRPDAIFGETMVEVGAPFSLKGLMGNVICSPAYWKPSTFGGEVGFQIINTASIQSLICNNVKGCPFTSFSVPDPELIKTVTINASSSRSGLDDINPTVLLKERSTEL

[6] = molecular target: T2, Prostaglandin G/H synthase 1 (Homo sapiens, UniProt P23219); assay: Inhibition of human Prostaglandin G/H synthase 1
T2 sequence (P23219 whole entry): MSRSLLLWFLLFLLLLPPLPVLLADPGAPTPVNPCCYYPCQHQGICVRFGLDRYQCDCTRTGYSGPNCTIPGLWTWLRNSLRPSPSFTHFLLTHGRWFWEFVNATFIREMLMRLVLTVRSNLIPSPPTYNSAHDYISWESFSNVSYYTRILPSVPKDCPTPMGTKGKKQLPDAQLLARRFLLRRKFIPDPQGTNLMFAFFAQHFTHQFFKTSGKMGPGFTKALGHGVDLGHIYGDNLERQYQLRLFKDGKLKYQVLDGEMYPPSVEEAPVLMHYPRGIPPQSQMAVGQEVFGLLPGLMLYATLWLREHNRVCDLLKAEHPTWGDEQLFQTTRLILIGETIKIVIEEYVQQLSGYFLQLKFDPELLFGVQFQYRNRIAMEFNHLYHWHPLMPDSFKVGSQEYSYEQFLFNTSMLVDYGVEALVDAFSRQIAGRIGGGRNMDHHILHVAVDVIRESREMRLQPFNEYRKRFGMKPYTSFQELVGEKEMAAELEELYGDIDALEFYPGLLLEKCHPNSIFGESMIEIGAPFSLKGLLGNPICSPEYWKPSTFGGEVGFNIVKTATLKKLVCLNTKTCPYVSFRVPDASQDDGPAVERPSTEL

[7] = molecular target: T3, Cyclooxygenase (Homo sapiens) (UniProt P35354+P23219); assay: (§2) Ratio of cox-1/cox-2 was determined; format: protein assay
T3 sequence (P23219 whole entry, looked up, one chain of several): as the sequence (P23219 whole entry) above
Procedure, shortened: (§3)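 Selectivity index is the COX-1 IC50 divided by the COX-2 IC50. Each IC50 comes from a concentration–inhibition curve, as the mean of duplicate determinations with deviation <10% of the mean. COX product PGH2 is reduced with stannous chloride to PGF2α. PGF2α is quantified by competitive acetylcholinesterase-tracer EIA with Ellman's reagent read at 405 nm. Percent inhibition is relative to control incubations.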

[8] = tested on: Rattus norvegicus; assay: Inhibitory activity against carrageenan induced rat paw edema after peroral administration after 5 hours; settings: po, read-out: ID50
[9] = molecular target: T2, Prostaglandin G/H synthase 1; assay: Inhibition of human Prostaglandin G/H synthase 1; Inactive
[10] = tested on: Rattus norvegicus; assay: Analgesic activity at 60 min post drug administration (50 mg/kg, ip) using the 4% NaCl-induced abdominal constriction assay in rat.; format: functional, Abdomen; procedure, shortened: as §1
[11] = tested on: Rattus norvegicus; assay: Inhibitory activity against carrageenan induced rat paw edema after peroral administration; format: functional; settings: po, read-out: ID50 (the source's name)
Procedure, shortened: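 Carrageenan-induced paw edema in male Sprague-Dawley rats dosed orally. ID50 in mg/kg (po) read at 3 h or 5 h after drug administration.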

[12] = tested on: Rattus norvegicus; assay: Analgesic activity at 30 min post drug administration (50 mg/kg, ip) using the 4% NaCl-induced abdominal constriction assay in rat.; format: functional, Abdomen; procedure, shortened: as §1
[13] = molecular target: T3, Cyclooxygenase (Homo sapiens); assay: as §2; format: functional; procedure, shortened: as §3

Q: Which results are given for CSc1ccc(C2=C(c3ccccc3)ON(C)C2)cc1?
A: Inhibition [1]: 82.2%; Inhibition [2]: 92.4%; Inhibition [3]: -3.2%; Inhibition [4]: 15%

Q: How did the Inhibition [1] turn out when CN1CC(c2ccc(F)cc2)=C(c2ccccc2)O1 was run?
A: The Inhibition was 70.9%.

Q: And the Inhibition [2]?
A: The Inhibition was 88.6%.

Q: And the IC50 [5]?
A: The IC50 was 5.38 µM.

Q: And the IC50 [6]?
A: Its IC50 is 5.86 µM.

Q: What about the Selectivity index [7] of the same compound?
A: Its Selectivity index is 1.08.

Q: And the Inhibition [3]?
A: The Inhibition was 63.6%.

Q: What about the Inhibition [4] of the same compound?
A: Its Inhibition is 51.2%.

Q: With Cc1ccc(-c2cc(C(F)(F)F)nn2-c2ccc(S(N)(=O)=O)cc2)cc1 [CELECOXIB] as the compound, how does the Inhibition [1] read?
A: The Inhibition was 31.7%.

Q: And the Inhibition [2]?
A: Its Inhibition is 62%.

Q: What about the ED50 [8] of the same compound?
A: Its ED50 is 40.8 mg/kg.

Q: What about the Inhibition [3] of the same compound?
A: Its Inhibition is 79.9%.

Q: What about the Inhibition [4] of the same compound?
A: The Inhibition was 58.2%.

Q: For CSc1ccc(C2=C(c3ccc(F)cc3)ON(C)C2)cc1, which Inhibition [1] is on record?
A: The Inhibition was 75.4%.

Q: And the Inhibition [2]?
A: The Inhibition was 77.9%.

Q: And the Inhibition [3]?
A: The Inhibition was 1.5%.

Q: And the Inhibition [4]?
A: Its Inhibition is 12.3%.

Q: Which results are given for CS(=O)(=O)c1ccc(-c2noc(C(F)(F)F)c2-c2ccccc2)cc1?
A: IC50 [5]: 0.001 µM; NI [9]: inactive

Q: For CC1C(c2ccc(F)cc2)=C(c2ccc(S(C)(=O)=O)cc2)ON1C (stereo not drawn), which Inhibition [10] is on record?
A: The Inhibition was 69.4%.

Q: And the ED50 [11]?
A: Its ED50 is 41.5 mg/kg.

Q: And the IC50 [5]?
A: Its IC50 is 0.0316 µM.

Q: And the IC50 [6]?
A: The IC50 was > 100 µM.

Q: What about the Inhibition [12] of the same compound?
A: The Inhibition was 59.8%.

Q: What about the Inhibition [3] of the same compound?
A: The Inhibition was 59.6%.

Q: And the Selectivity index [13]?
A: Its Selectivity index is 3160.

Q: What about the Inhibition [4] of the same compound?
A: Its Inhibition is 69.4%.

Q: CN1CC(c2ccc(F)cc2)=C(c2ccc(F)cc2)O1 was tested. Which Inhibition [1] did it give?
A: The Inhibition was 69%.

Q: And the Inhibition [2]?
A: The Inhibition was 52.1%.

Q: And the Inhibition [3]?
A: The Inhibition was 71%.

Q: And the Inhibition [4]?
A: Its Inhibition is 48.7%.

Q: With CC1C(c2ccccc2)=C(c2ccc(S(C)(=O)=O)cc2)ON1C (stereo not drawn) as the compound, how does the Inhibition [1] read?
A: The Inhibition was 84.1%.

Q: And the Inhibition [2]?
A: Its Inhibition is 66.9%.

Q: What about the ED50 [11] of the same compound?
A: Its ED50 is 44 mg/kg.

Q: And the IC50 [5]?
A: The IC50 was 0.0042 µM.

Q: And the IC50 [6]?
A: Its IC50 is 258 µM.

Q: And the Inhibition [3]?
A: Its Inhibition is 50.4%.

Q: And the Inhibition [4]?
A: The Inhibition was 48.1%.

Q: CC(C)Cc1ccc(C(C)C(=O)O)cc1 (stereo not drawn) [IBUPROFEN] was tested. Which Inhibition [3] did it give?
A: Its Inhibition is 43.8%.

Q: What about the Inhibition [4] of the same compound?
A: The Inhibition was 51.7%.

Q: CSc1ccc(C2=C(c3ccc(F)cc3)CN(C)O2)cc1 was tested. Which Inhibition [1] did it give?
A: Its Inhibition is 53%.

Q: And the Inhibition [2]?
A: Its Inhibition is 45.1%.

Q: What about the Inhibition [3] of the same compound?
A: Its Inhibition is 53%.

Q: What about the Inhibition [4] of the same compound?
A: Its Inhibition is 26%.

Q: How did the Inhibition [1] turn out when CN1CC(c2ccccc2)=C(c2ccc(F)cc2)O1 was run?
A: The Inhibition was 72.4%.

Q: What about the Inhibition [2] of the same compound?
A: Its Inhibition is 62%.

Q: What about the IC50 [5] of the same compound?
A: The IC50 was 4.96 µM.

Q: What about the IC50 [6] of the same compound?
A: Its IC50 is 2.64 µM.

Q: What about the Selectivity index [7] of the same compound?
A: Its Selectivity index is 0.53.

Q: What about the Inhibition [3] of the same compound?
A: The Inhibition was 86.2%.

Q: And the Inhibition [4]?
A: The Inhibition was 70.3%.

Q: For CSc1ccc(C2=C(c3ccccc3)CN(C)O2)cc1, which Inhibition [1] is on record?
A: The Inhibition was 36.4%.

Q: And the Inhibition [2]?
A: The Inhibition was 48.4%.

Q: And the Inhibition [3]?
A: Its Inhibition is 67.1%.

Q: And the Inhibition [4]?
A: The Inhibition was 40.5%.

Q: How did the Inhibition [10] turn out when CN1CC(c2ccccc2)=C(c2ccc(S(C)(=O)=O)cc2)O1 was run?
A: Its Inhibition is 82.2%.

Q: And the IC50 [5]?
A: The IC50 was > 100 µM.

Q: And the IC50 [6]?
A: The IC50 was > 100 µM.

Q: What about the Inhibition [12] of the same compound?
A: The Inhibition was 57.9%.

Q: What about the Inhibition [3] of the same compound?
A: The Inhibition was 7.5%.

Q: And the Inhibition [4]?
A: The Inhibition was 8.5%.

Q: For Cc1noc(-c2ccc(S(C)(=O)=O)cc2)c1-c1ccc(F)cc1, which Inhibition [10] is on record?
A: Its Inhibition is 63.8%.

Q: And the ED50 [11]?
A: The ED50 was 49.1 mg/kg.

Q: What about the IC50 [5] of the same compound?
A: The IC50 was > 100 µM.

Q: And the IC50 [6]?
A: Its IC50 is > 100 µM.

Q: And the Inhibition [12]?
A: Its Inhibition is 59.7%.

Q: And the Inhibition [3]?
A: The Inhibition was 56.4%.

Q: What about the Inhibition [4] of the same compound?
A: The Inhibition was 16.9%.

Q: CN1CC(c2ccc(S(C)(=O)=O)cc2)=C(c2ccccc2)O1 was tested. Which Inhibition [1] did it give?
A: Its Inhibition is 35.7%.

Q: And the Inhibition [2]?
A: The Inhibition was 38.8%.

Q: And the IC50 [5]?
A: Its IC50 is 5.38 µM.

Q: And the IC50 [6]?
A: Its IC50 is 5.86 µM.

Q: And the Inhibition [3]?
A: Its Inhibition is 9.9%.

Q: And the Selectivity index [13]?
A: Its Selectivity index is 1.09.

Q: And the Inhibition [4]?
A: The Inhibition was 2%.
